Screening results deposited in PubChem BioAssay by several laboratories.
Compounds with a hit are over-represented: about 4.8% of the library has one in this group of screens.
APP 5'UTR act: activators of APP 5'UTR luciferase reporter, primary screen, SH-SY5Y cells. 190,000 tested, 1% active. SH-SY5Y APP 5'UTR luciferase reporter, luminescence; zero percent = DMSO vehicle wells. activation, % at 2 µM;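 active = activation above a set limit, based on mean plus 3 SD of controls, cut at about 140% in these data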
NF-kB expr up: activators of NF-kB expression in neurons, primary screen, cell-based, HTS | human neuronal cells, NF-kB reporter expression; hits give high values | fold change at 12.5 µM | 190,000 tested, 1.6% active; in the data active = fold change above about 3.3
FLuc act counter: FLuc activators, initial screening, artefact control for FLuc-dependent activation tests, biochemical, ATPlite luminescence. ATPlite luciferase biochemical, 10 min; 0 = ATP-free wells, 1 = DMSO control. activation factor at 10 µM. 200,000 tested, under 10 active. Luciferin 4-monooxygenase (Photinus pyralis), P08659;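 active = luciferase activation factor, scaled between plate controls, of at least 2 with compound at 10 µM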
Target sequence (P08659 whole entry, looked up): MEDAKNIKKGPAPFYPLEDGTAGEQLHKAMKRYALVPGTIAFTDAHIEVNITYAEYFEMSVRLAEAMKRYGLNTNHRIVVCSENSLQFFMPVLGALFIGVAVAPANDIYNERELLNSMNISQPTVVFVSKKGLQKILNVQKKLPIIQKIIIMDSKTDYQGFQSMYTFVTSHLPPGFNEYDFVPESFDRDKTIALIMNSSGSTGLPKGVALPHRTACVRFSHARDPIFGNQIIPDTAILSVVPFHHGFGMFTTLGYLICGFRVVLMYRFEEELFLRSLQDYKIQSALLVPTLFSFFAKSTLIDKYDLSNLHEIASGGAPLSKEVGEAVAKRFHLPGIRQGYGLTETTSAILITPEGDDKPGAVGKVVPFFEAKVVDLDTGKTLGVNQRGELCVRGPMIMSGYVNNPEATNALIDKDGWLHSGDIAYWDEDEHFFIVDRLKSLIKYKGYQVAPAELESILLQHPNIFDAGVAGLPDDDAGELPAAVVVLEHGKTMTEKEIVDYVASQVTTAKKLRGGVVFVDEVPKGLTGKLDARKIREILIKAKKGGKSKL
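System: luciferase plus luciferin reagent, cell-free; medium: PBS as buffer for the ATP substrate; dosing: test compounds dosed from 2 mM stocks in 100% DMSO; timing: 10 min post-reagent at room temperature; measured by: luminescence measurement of luciferase light output; evaluation: luciferase activation, seen as luminescence increase over controls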
APP transl inh: inhibitors of APP translation via 5'UTR reporter, primary screen, APP 5'UTR luciferase, SH-SY5Y cells; SH-SY5Y APP 5'UTR-luciferase reporter, luminescence; inhibition, % at 2 µM; 190,000 tested, 0.82% active;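 active = inhibition above a set limit, derived from the sample mean plus 3 SD, cut at about 45% in these data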
FLuc inh counter: firefly luciferase enzyme inhibitors, primary screen, artefact control for luciferase-based inhibitor screens, biochemical, luminescence, ATPLite; Luciferin 4-monooxygenase (Photinus pyralis), P08659; 10 min; inhibition, % at 10 µM; 200,000 tested, 1.5% active;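 active = inhibition above about 50% when tested at 10 µM, limit read from the data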
STAT1 act: STAT1 signaling activators, primary screen, cell-based, HTS, luciferase reporter | NIH 3T3 STAT1-luciferase reporter, IFN-gamma, luminescence; 100% = IFN-gamma alone, no compound | activation (% of control), % at 5.5 µM | 200,000 tested, 2.6% active | AID 932, 2007;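 active = activation above the screen-wide mean activation plus 3 SD, cut at about 130% in these data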;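 also: raw ratio to IFN-gamma control signal so 100% means no change and 0% no light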
Starred values were filed as active, the others as inactive; / = no result shown.

SMILES	APP 5'UTR act	NF-kB expr up	FLuc act counter	APP transl inh	FLuc inh counter	STAT1 act
CC(C)(C)c1ccc(-c2nnc(N)s2)cc1	146*	4.9*	0.1	-146	87*	132*
O=C(Nc1ccccc1OC(=O)c1ccc(Cl)cc1)c1ccc(Cl)cc1	30	1.3	1	-30	0	97
COC(=O)C1=C(C)NC(C)=C(C(=O)OC)C1c1ccc2ccccc2n1	/	0.93	1	/	-5	98
O=C(Nc1ccc2c(c1)OCO2)c1ccncc1	11	1.5	1	-11	1	106
CC(C)/C=N/Nc1nc(-c2ccc(Br)cc2)cs1	-1	2.6	1	1	4	112
COc1ccc(/C=N/NC(=O)c2nc(-c3ccccc3)cc(-c3ccccc3)n2)cc1	2	0.43	0.9	-2	11	120
O=C(Nc1cccc(O)c1)c1ccc(C(F)(F)F)cc1	91	3.7*	0.4	-91	57*	104
NC(=O)c1c(NC(=O)c2cnccn2)sc2c1CCCC2	94	1.6	0.7	-94	34	135*
Nc1c(N=Nc2ccccc2F)c(=O)[nH]n1-c1ccccc1	61	3.1	0.9	-61	8	134*
COc1ccc(-n2ncc(Cl)c(Cl)c2=O)cc1	-92	1.1	0.9	92*	5	106
CC1(C)CC(=O)c2cnc(N3CCc4ccccc4C3)nc2C1	-4	1.8	0.9	4	12	133*
CCc1ccc2nc3nc(C)cc(C)c3c(N)c2c1	18	1.7	1.1	-18	-7	136*
COc1ccccc1-c1noc(-c2ccco2)n1	118	2.6	0.7	-118	27	131*
CCOC(=O)c1ccc(Nc2ncccc2[N+](=O)[O-])cc1	151*	7.8*	0.9	-151	14	135*
Cn1c(SCC(=O)c2ccccc2)nnc1-c1ccc(O)cc1	68	2.2	0.9	-68	6	129*
CCN(CC)S(=O)(=O)c1csc(C(=O)OCC(=O)c2ccccc2)c1	-1	1	1	1	-4	99
COCC(=O)Nc1nc2ccc(C)cc2s1	95	3.7*	0.5	-95	47	128
CC(C)c1ccc(NC(=S)NC2CCCCCC2)cc1	40	1.1	1	-40	-1	140*
O=C(NCC1CCCO1)c1ccc2nc(N3CCCCC3)sc2c1 (stereo not given)	48	2.3	0.9	-48	11	130*
COc1ccccc1CCc1nnc(CCC(=O)N(C)Cc2cccc3cnccc23)o1	38	2.1	1	-38	-1	131*
O=C(NC(=S)Nc1cccnc1)c1cccs1	-2	1.5	1	2	3	116
COc1ccc(Cl)cc1NC(=O)CN(C)CC(=O)Nc1ccccc1N1CCOCC1	-83	1.4	1	83*	-4	97
Cc1ccccc1/C=C/c1nc2ccccc2c(=O)n1Cc1ccccc1	36	0.84	1	-36	-3	105
O=C(COC(=O)c1cccc(S(=O)(=O)N2CCc3ccccc32)c1)Nc1ccc(Cl)cn1	13	1.1	1.1	-13	-15	97
CC(C)CC(=O)OCC(=O)Nc1ccccc1Sc1ccccc1	-14	1	1.1	14	-6	105
SMILES	APP 5'UTR act	NF-kB expr up	FLuc act counter	APP transl inh	FLuc inh counter	STAT1 act
CS(=O)c1nc(-c2ccc(Br)cc2)cc(-c2ccccc2)c1C#N (stereo not given)	-94	0.12	1	94*	-5	116
Cc1cc(-c2csc(N)n2)c(C)n1Cc1ccco1	8	1.2	1	-8	-2	97
Cc1ccc(Nc2cc(C)nc(NCc3ccccc3)n2)cc1	/	0.76	1	/	2	85
Cc1ccc(NC(=S)N/C(=N/S(=O)(=O)c2ccccc2)c2ccccc2)cc1	55	2.4	1	-55	-4	143*
O=C(/C=C/N1CCOCC1)c1cc2ccccc2o1	27	2	0.6	-27	41	127
Clc1ccc2nc(N3CCCCC3)[nH]c2c1	119	5.3*	0.6	-119	39	136*
NC(=O)c1ccccc1NC(=O)/C=C/c1ccc(Cl)cc1	160*	3	0.2	-160	80*	144*
CCOc1cc(CNc2ccc(N3CCCCC3)cc2)cc(Br)c1OCC(=O)NC(C)(C)C	9	0.91	1	-9	-3	89
O=C(Nc1ccc(N2CCCCC2)cc1)c1ccccc1	164*	5.7*	0.1	-164	88*	95
N#CC1=C2SCC(O)(c3ccccc3)N2C(=O)CC1c1ccccc1F (stereo not given)	3	1.1	1.1	-3	-5	88
CN(C)c1oc(/C=C/c2ccccc2)nc1C#N	62	2.1	1	-62	0	138*
S=C(N/N=C/c1ccc2ncccc2c1)Nc1ccccc1	1	0.97	0.5	-1	55*	105
CCN(CC)C(=O)Cn1nc(C)c2ccccc2c1=O	-10	1.1	1.1	10	-6	96
CCn1c(-c2cc(-c3cccc(OC)c3)nc3ccccc23)n[nH]c1=S	-35	1.1	1	36	-3	96
CCOc1cc(S(=O)(=O)NCc2cccnc2)c(C)cc1C	2	/	1.1	-2	-11	98
CCCSc1nsc(NC(=O)CCC)n1	194*	6.4*	0.7	-194	26	131*
O=c1[nH][nH]cc1C=Nc1cc(Cl)ccc1O	-21	4.2*	1	21	1	83
O=C(CNC(=S)N(Cc1ccccc1Cl)C1CCCC1)NCCN1CCOCC1	-19	1.3	1.1	19	-7	97
Cc1cccc(C)c1N=Cc1c(C(F)(F)F)[nH][nH]c1=O	4	1.1	1	-4	-2	107
COC(=O)c1c(C)oc2ccc(N(C(=O)c3ccncc3)S(=O)(=O)c3ccc(C)cc3)cc12	-89	1.6	1.1	89*	-7	84
COc1ccc(-c2nnc(SCC(=O)Nc3nncs3)o2)cc1	8	0.71	0.9	-8	14	97
Cc1ccc(C2CC(=O)Nc3cc4c(cc32)OCO4)o1 (stereo not given)	-3	1	1	3	-4	100
